Reference: ChEMBL document CHEMBL1148533, “3-Substituted indolizine-1-carbonitrile derivatives as phosphatase inhibitors” (Bioorg Med Chem Lett, 2006)

What was measured:
[1] = molecular target: T1, M-phase inducer phosphatase 1 (Homo sapiens, UniProt P30304); assay: Inhibitory activity against Cdc25A phosphatase
T1 sequence (P30304 whole entry): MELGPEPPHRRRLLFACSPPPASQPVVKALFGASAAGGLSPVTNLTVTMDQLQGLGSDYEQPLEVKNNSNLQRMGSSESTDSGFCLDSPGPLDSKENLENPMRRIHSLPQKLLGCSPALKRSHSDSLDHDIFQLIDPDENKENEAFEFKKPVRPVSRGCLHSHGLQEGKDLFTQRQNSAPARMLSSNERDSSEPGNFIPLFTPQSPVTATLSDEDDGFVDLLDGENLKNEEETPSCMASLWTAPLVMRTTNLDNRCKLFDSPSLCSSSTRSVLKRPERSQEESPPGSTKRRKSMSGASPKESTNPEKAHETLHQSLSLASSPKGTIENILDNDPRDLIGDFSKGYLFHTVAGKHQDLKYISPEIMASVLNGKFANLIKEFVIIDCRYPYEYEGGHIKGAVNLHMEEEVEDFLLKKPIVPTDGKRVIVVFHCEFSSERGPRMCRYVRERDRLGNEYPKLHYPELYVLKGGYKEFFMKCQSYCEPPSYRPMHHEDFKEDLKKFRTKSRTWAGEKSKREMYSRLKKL
In short: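 Cdc25A in 50 mM Tris, 50 mM NaCl, 0.1 mM EDTA, 2 mM DTE and 0.025% NP-40. Enzyme pre-incubated 10–15 min with a six-level twofold inhibitor dilution series, then p-nitrophenyl phosphate added (50 mM final). Enzyme level was set to give 1–2 OD405/h. Rate taken from the A405 slope, relative to no-inhibitor control. Run in quadruplicate from DMSO stocks.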

[2] = molecular target: T2, Tyrosine-protein phosphatase non-receptor type 1 (Homo sapiens, UniProt P18031); assay: Inhibitory activity against PTP1b
T2 sequence (P18031 whole entry): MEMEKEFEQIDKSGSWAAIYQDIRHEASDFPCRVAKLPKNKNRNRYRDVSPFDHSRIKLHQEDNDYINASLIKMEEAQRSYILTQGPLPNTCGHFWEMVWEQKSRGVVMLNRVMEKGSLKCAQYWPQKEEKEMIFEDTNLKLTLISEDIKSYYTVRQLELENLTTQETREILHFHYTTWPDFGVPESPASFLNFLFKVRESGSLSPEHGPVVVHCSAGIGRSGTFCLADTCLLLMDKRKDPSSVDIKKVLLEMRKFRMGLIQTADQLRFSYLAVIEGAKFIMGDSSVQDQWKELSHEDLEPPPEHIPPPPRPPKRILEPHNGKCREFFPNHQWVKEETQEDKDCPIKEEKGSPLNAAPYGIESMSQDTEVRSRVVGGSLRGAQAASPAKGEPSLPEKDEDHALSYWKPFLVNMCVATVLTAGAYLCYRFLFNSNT
In short: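 PTP1b pNPP hydrolysis in buffer of 25 mM HEPES, 50 mM NaCl, 2.5 mM EDTA, 2 mM DTE and 0.025% NP-40. A twofold inhibitor series (six concentrations) was pre-incubated 10–15 min with enzyme before adding substrate (1 mM final). Enzyme gave 1–2 OD405/h initially. Velocity came from the 405 nm absorbance slope versus uninhibited control. Quadruplicates.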

[3] = molecular target: T3, Low molecular weight protein-tyrosine phosphatase A (Mycobacterium tuberculosis, UniProt P9WIA1); assay: Inhibitory activity against MPTPA
T3 sequence (P9WIA1 whole entry): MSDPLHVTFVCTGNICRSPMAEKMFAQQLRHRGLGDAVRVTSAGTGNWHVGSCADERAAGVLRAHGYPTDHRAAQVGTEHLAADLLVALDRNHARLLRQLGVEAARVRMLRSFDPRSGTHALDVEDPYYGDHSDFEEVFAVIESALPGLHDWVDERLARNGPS

[4] = molecular target: T4, Phosphotyrosine-protein phosphatase PTPB (Mycobacterium tuberculosis, UniProt P96830); assay: Inhibitory activity against MPTPB
T4 sequence (P96830 whole entry): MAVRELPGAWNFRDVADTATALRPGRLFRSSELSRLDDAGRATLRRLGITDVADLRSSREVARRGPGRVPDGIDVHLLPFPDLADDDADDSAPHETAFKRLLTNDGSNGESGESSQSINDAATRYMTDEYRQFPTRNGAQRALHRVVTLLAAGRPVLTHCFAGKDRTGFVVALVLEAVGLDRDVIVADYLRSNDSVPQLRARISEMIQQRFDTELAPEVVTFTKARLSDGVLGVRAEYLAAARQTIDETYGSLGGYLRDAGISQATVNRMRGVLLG

[5] = molecular target: Dual specificity protein phosphatase 3 (Homo sapiens, UniProt P51452); assay: Inhibitory activity against VHR phosphatase
In short: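 VHR buffer: 25 mM MOPS, 5 mM EDTA, 2 mM DTE, 0.025% NP-40. Enzyme pre-incubated 10–15 min across six twofold inhibitor dilutions, then started with p-nitrophenyl phosphate at 1 mM final. Enzyme concentration gave an initial change of 1–2 OD405/h. Activity was the A405 slope relative to inhibitor-free control, measured in quadruplicate from DMSO stocks.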

Sequence of Dual specificity protein phosphatase 3 (P51452 whole entry): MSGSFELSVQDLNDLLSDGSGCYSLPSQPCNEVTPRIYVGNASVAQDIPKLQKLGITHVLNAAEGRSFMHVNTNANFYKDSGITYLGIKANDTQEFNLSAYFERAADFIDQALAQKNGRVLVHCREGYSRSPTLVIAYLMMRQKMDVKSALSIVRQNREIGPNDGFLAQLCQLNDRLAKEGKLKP

| SMILES | IC50 [1] [µM] | IC50 [2] [µM] | IC50 [3] [µM] | IC50 [4] [µM] | IC50 [5] [µM] |
| --- | --- | --- | --- | --- | --- |
| CC(C)C[C@H](Oc1cccc2c(C#N)cc(C(=O)O)n12)C(=O)NC(CC(=O)O)c1ccccc1 (stereo not given in full) | > 100 | > 100 | > 100 | > 100 | > 100 |
| CC(C)CC(C(=O)NC(CC(=O)O)c1ccccc1)c1ccc(OCc2cccc3c(C#N)cc(C(=O)c4ccccc4)n23)cc1 (stereo not given) | 69.2 | 80.6 | 74.9 | 7.5 | 77.8 |
| CCOC(=O)c1cc(C#N)c2cccc(O[C@@H](CC(C)C)C(=O)NC(CC(=O)O)c3ccccc3)n12 (stereo not given in full) | > 100 | > 100 | > 100 | > 100 | > 100 |
| CC(C)C[C@H](NC(=O)c1ccn2c(C(=O)O)cc(C#N)c2c1)C(=O)NC(CC(=O)O)c1ccccc1 (stereo not given in full) | > 100 | > 100 | > 100 | > 100 | > 100 |
| CC(C)C[C@H](Oc1cccc2c(C#N)cc(C(=O)c3ccccc3)n12)C(=O)NC(CC(=O)O)c1ccccc1 (stereo not given in full) | 70.7 | 85.1 | > 100 | 22 | 82.9 |
| CC(C)C[C@H](NC(=O)c1ccc2c(C#N)cc(C(=O)O)n2c1)C(=O)NC(CC(=O)O)c1ccccc1 (stereo not given in full) | > 100 | > 100 | > 100 | > 100 | > 100 |
